The values that follow come from ChEMBL document CHEMBL3352499, “One pot three components microwave assisted and conventional synthesis of new 3-(4-chloro-2-hydroxyphenyl)-2-(substituted) thiazolidin-4-one as antimicrobial agents” (Bioorg Med Chem Lett, 2014).

For test [1], the system named is Bacillus subtilis. Kind of test: Antimicrobial activity against Bacillus subtilis NCIM-2063 after 20 hrs by two fold serial macrodilution technique. The test is classed as functional. The settings on record: NCIM-2063, 20 h. The essentials:
(§1)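 Serial macrodilution in 96-well microtiter plates. Compounds were dissolved in saline (0.8% NaCl) containing 5% DMSO, and strains were incubated with a range of concentrations for 20 h at 37 °C on a rotary shaker (160 rpm). MIC was the lowest concentration without growth. Runs were in triplicate, with the mean taken. The negative control was 5% DMSO.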

Test [2] concerns Bacillus subtilis. Kind of test: Bactericidal activity against Bacillus subtilis NCIM-2063 after 72 hrs by two fold serial macrodilution technique. In kind it is functional. The settings on record: NCIM-2063, 72 h. The essentials:
(§2)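 Serial subcultivation followed 72 h of exposure to compounds dissolved in saline containing 5% DMSO. MBC/MFC was the lowest concentration with no visible growth, taken as 99.5% killing of the original inoculum. Runs were in triplicate, with the mean reading used.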

For test [3], the system named is Staphylococcus aureus. Kind of test: Antimicrobial activity against Staphylococcus aureus NCIM-2901 after 20 hrs by two fold serial macrodilution technique. The settings on record: NCIM-2901, 20 h. In kind it is functional. The essentials:
as §1

The test system of test [4] is Staphylococcus aureus. Kind of test: Bactericidal activity against Staphylococcus aureus NCIM-2901 after 72 hrs by two fold serial macrodilution technique. In kind it is functional. The settings on record: NCIM-2901, 72 h. The essentials: as §2
The test system of test [5] is Escherichia coli. Kind of test: Antimicrobial activity against Escherichia coli NCIM-2256 after 20 hrs by two fold serial macrodilution technique. The test is classed as functional. The settings on record: NCIM-2256, 20 h. The essentials:
as §1

Test [6] deals with Escherichia coli. In words: Bactericidal activity against Escherichia coli NCIM-2256 after 72 hrs by two fold serial macrodilution technique. The test is classed as functional. The note with it: NCIM-2256, 72 h. The essentials: as §2
Test [7] has as its system Salmonella typhimurium. Kind of test: Antimicrobial activity against […] after 20 hrs by two fold serial macrodilution technique. In kind it is functional, Salmonella enterica subsp. enterica serovar Typhimurium. The note with it: Salmonella enterica. Put shortly: as §1
The test system of test [8] is Salmonella typhimurium. Kind of test: Bactericidal activity against […] after 72 hrs by two fold serial macrodilution technique. The settings on record: Salmonella enterica. The test is classed as functional, Salmonella enterica subsp. enterica serovar Typhimurium. The essentials: as §2
Test [9] relates to Candida albicans. Kind of test: Antimicrobial activity against Candida albicans NCIM-3471 after 20 hrs by two fold serial macrodilution technique. The test is classed as functional. The settings on record: NCIM-3471, 20 h.
Test [10] relates to Candida albicans. In words: Fungicidal activity against Candida albicans NCIM-3471 after 48 to 72 hrs by two fold serial macrodilution technique. In kind it is functional. The essentials:
as §2

The test system of test [11] is Aspergillus flavus. Kind of test: Antimicrobial activity against Aspergillus flavus NCIM-539 after 20 hrs by two fold serial macrodilution technique. The test is classed as functional. The note with it: NCIM-539, 20 h.
The subject of test [12] is Aspergillus flavus. Kind of test: Fungicidal activity against Aspergillus flavus NCIM-539 after 48 to 72 hrs by two fold serial macrodilution technique. The test is classed as functional. Put shortly: as §2
Test [13] concerns Aspergillus niger. Kind of test: Antimicrobial activity against Aspergillus niger NCIM-1196 after 20 hrs by two fold serial macrodilution technique. The note with it: NCIM-1196, 20 h. In kind it is functional.
Test [14] relates to Aspergillus niger. In words: Fungicidal activity against Aspergillus niger NCIM-1196 after 48 to 72 hrs by two fold serial macrodilution technique. In kind it is functional. The essentials:
as §2

In test [15] the test system is Cryptococcus neoformans. In words: Antimicrobial activity against Cryptococcus neoformans NCIM-3378 after 20 hrs by two fold serial macrodilution technique. The test is classed as functional. The settings on record: NCIM-3378, 20 h.
Test [16] relates to Cryptococcus neoformans. Kind of test: Fungicidal activity against Cryptococcus neoformans NCIM-3378 after 48 to 72 hrs by two fold serial macrodilution technique. The test is classed as functional. The essentials:
as §2

A further test has as its system HeLa. In words: Cytotoxicity against human HeLa cells by SRB method. The test is classed as cell-based. Put shortly:
(§3)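 SRB colorimetric growth assay. IC50, in µM, was the concentration inhibiting cell growth by 50% relative to untreated control cells. Runs were in triplicate in three independent experiments, with means reported. The positive control was doxorubicin.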

A further test deals with MCF7. In words: Cytotoxicity against human MCF7 cells by SRB method. The test is classed as cell-based. Put shortly:
as §3

Values after ≈ are worked out from the molar mass of the structure shown. Where a name gives a salt, the structure may show the parent alone.

With `O=C1CSC(c2ccc([N+](=O)[O-])cc2)N1c1ccc(Cl)cc1O` (centres undefined), the MIC in the test on Bacillus subtilis [1] came out at 100 µg/mL (≈ 285 µM); against Staphylococcus aureus [3] it was 85 µg/mL (≈ 242 µM); against Escherichia coli [5] it was 90 µg/mL (≈ 257 µM); against Salmonella typhimurium [7], 80 µg/mL (≈ 228 µM); against Candida albicans [9] it was 95 µg/mL (≈ 271 µM); with Aspergillus flavus [11], 75 µg/mL (≈ 214 µM). Also, the minimal inhibitory concentration (MIC) against Aspergillus niger [13] stood at 100 µg/mL (≈ 285 µM); in the test with Cryptococcus neoformans [15], 90 µg/mL (≈ 257 µM). For the same molecule, the MBC in the test on Bacillus subtilis [2] stood at 140 µg/mL (≈ 399 µM); against Staphylococcus aureus [4], 140 µg/mL (≈ 399 µM); in the test on Escherichia coli [6], 155 µg/mL (≈ 442 µM); with Salmonella typhimurium [8], 135 µg/mL (≈ 385 µM). The MFC against Candida albicans [10] was 155 µg/mL (≈ 442 µM); against Aspergillus flavus [12], 135 µg/mL (≈ 385 µM); in the test on Aspergillus niger [14] it was 160 µg/mL (≈ 456 µM); with Cryptococcus neoformans [16] it was 135 µg/mL (≈ 385 µM). Also, the IC50 was determined as 52.2 µM in the test on HeLa and 41 µM in the test with MCF7.
As to `O=C1CSC(c2ccccc2)N1c1ccc(Cl)cc1O` (centres undefined), the MIC against Bacillus subtilis [1] came to 60 µg/mL (≈ 196 µM); against Staphylococcus aureus [3], 25 µg/mL (≈ 81.8 µM); in the test with Escherichia coli [5], 65 µg/mL (≈ 213 µM); against Salmonella typhimurium [7], 55 µg/mL (≈ 180 µM); in the test with Candida albicans [9], 60 µg/mL (≈ 196 µM); against Aspergillus flavus [11] it was 80 µg/mL (≈ 262 µM). Besides, the figures for the MIC against Aspergillus niger [13] and with Cryptococcus neoformans [15] were 90 µg/mL (≈ 294 µM) and 70 µg/mL (≈ 229 µM), respectively. In addition, the MBC amounted to 85 µg/mL (≈ 278 µM) with Bacillus subtilis [2], 40 µg/mL (≈ 131 µM) in the test with Staphylococcus aureus [4], 125 µg/mL (≈ 409 µM) with Escherichia coli [6] and 120 µg/mL (≈ 392 µM) against Salmonella typhimurium [8]. Also, the MFC against Candida albicans [10] came out at 115 µg/mL (≈ 376 µM); against Aspergillus flavus [12], 115 µg/mL (≈ 376 µM); in the test with Aspergillus niger [14] it was 120 µg/mL (≈ 392 µM); with Cryptococcus neoformans [16], 125 µg/mL (≈ 409 µM). The values for the IC50 in the test on HeLa and in the test with MCF7 were 63.7 µM and 56.8 µM, respectively.
Take `O=C1CSC(c2ccc(Cl)cc2Cl)N1c1ccc(Cl)cc1O` (centres undefined): the MIC against Bacillus subtilis [1] was determined as 80 µg/mL (≈ 214 µM); in the test on Staphylococcus aureus [3], 90 µg/mL (≈ 240 µM); with Escherichia coli [5] it was 70 µg/mL (≈ 187 µM); against Salmonella typhimurium [7], 75 µg/mL (≈ 200 µM); in the test with Candida albicans [9], 90 µg/mL (≈ 240 µM); with Aspergillus flavus [11], 85 µg/mL (≈ 227 µM). Further, the MIC in the test on Aspergillus niger [13] amounted to 70 µg/mL (≈ 187 µM); in the test on Cryptococcus neoformans [15] it was 100 µg/mL (≈ 267 µM). The MBC in the test with Bacillus subtilis [2] was found to be 160 µg/mL (≈ 427 µM); against Staphylococcus aureus [4], 160 µg/mL (≈ 427 µM); with Escherichia coli [6], 150 µg/mL (≈ 400 µM); in the test on Salmonella typhimurium [8], 155 µg/mL (≈ 414 µM). Moreover, the MFC against Candida albicans [10] stood at 160 µg/mL (≈ 427 µM); in the test on Aspergillus flavus [12], 140 µg/mL (≈ 374 µM); in the test on Aspergillus niger [14], 145 µg/mL (≈ 387 µM); in the test with Cryptococcus neoformans [16], 150 µg/mL (≈ 400 µM). Also, the IC50 stood at 49.5 µM with HeLa and 48.4 µM in the test with MCF7.
For the molecule `O=C1CSC(c2cccs2)N1c1ccc(Cl)cc1O` (centres undefined), the MIC was determined as 35 µg/mL (≈ 112 µM) against Bacillus subtilis [1]; 60 µg/mL (≈ 192 µM) in the test with Staphylococcus aureus [3]; 85 µg/mL (≈ 273 µM) against Escherichia coli [5]; 70 µg/mL (≈ 224 µM) in the test with Salmonella typhimurium [7]; 100 µg/mL (≈ 321 µM) against Candida albicans [9]; 25 µg/mL (≈ 80.2 µM) in the test with Aspergillus flavus [11]. For the same molecule, the values for the MIC against Aspergillus niger [13] and against Cryptococcus neoformans [15] were 70 µg/mL (≈ 224 µM) and 95 µg/mL (≈ 305 µM), respectively. In addition, the MBC came out at 55 µg/mL (≈ 176 µM) in the test with Bacillus subtilis [2], 150 µg/mL (≈ 481 µM) in the test on Staphylococcus aureus [4], 160 µg/mL (≈ 513 µM) with Escherichia coli [6] and 155 µg/mL (≈ 497 µM) in the test on Salmonella typhimurium [8]. The MFC with Candida albicans [10] is 160 µg/mL (≈ 513 µM); in the test on Aspergillus flavus [12] it was 45 µg/mL (≈ 144 µM); in the test with Aspergillus niger [14], 155 µg/mL (≈ 497 µM); against Cryptococcus neoformans [16], 160 µg/mL (≈ 513 µM). Moreover, the figures for the concentration for half-maximal inhibition (IC50) in the test with HeLa and with MCF7 were 66.6 µM and 64.9 µM, respectively.
Consider `Cc1ncsc1C1SCC(=O)N1c1ccc(Cl)cc1O` (centres undefined), for which the MIC was determined as 30 µg/mL (≈ 91.8 µM) with Bacillus subtilis [1]; 15 µg/mL (≈ 45.9 µM) with Staphylococcus aureus [3]; 15 µg/mL (≈ 45.9 µM) in the test with Escherichia coli [5]; 20 µg/mL (≈ 61.2 µM) in the test with Salmonella typhimurium [7]; 30 µg/mL (≈ 91.8 µM) in the test on Candida albicans [9]; 3 µg/mL (≈ 9.18 µM) with Aspergillus flavus [11]. In addition, the MIC worked out at 80 µg/mL (≈ 245 µM) in the test on Aspergillus niger [13] and 55 µg/mL (≈ 168 µM) against Cryptococcus neoformans [15]. Moreover, the MBC in the test with Bacillus subtilis [2] worked out at 55 µg/mL (≈ 168 µM); against Staphylococcus aureus [4] it was 20 µg/mL (≈ 61.2 µM); with Escherichia coli [6] it was 20 µg/mL (≈ 61.2 µM); in the test on Salmonella typhimurium [8] it was 40 µg/mL (≈ 122 µM). Further, the MFC with Candida albicans [10] stood at 45 µg/mL (≈ 138 µM); in the test on Aspergillus flavus [12], 20 µg/mL (≈ 61.2 µM); with Aspergillus niger [14], 135 µg/mL (≈ 413 µM). Besides, the IC50 with HeLa came to 78.5 µM; in the test with MCF7, 75.7 µM.
For the molecule `COc1cccc2c1C(=O)c1c(O)c3c(c(O)c1C2=O)C[C@@](O)(C(=O)CO)C[C@@H]3O[C@H]1C[C@H](N)[C@H](O)[C@H](C)O1` [DOXORUBICIN HYDROCHLORIDE], the IC50 in the test with HeLa and with MCF7 was < 0.1 µM throughout.
`O=C1CSC(c2ccccn2)N1c1ccc(Cl)cc1O` (centres undefined): the MIC against Bacillus subtilis [1] is 85 µg/mL (≈ 277 µM); against Staphylococcus aureus [3] it was 60 µg/mL (≈ 196 µM); against Escherichia coli [5] it was 90 µg/mL (≈ 293 µM); against Salmonella typhimurium [7], 85 µg/mL (≈ 277 µM); in the test on Candida albicans [9], 55 µg/mL (≈ 179 µM); against Aspergillus flavus [11] it was 100 µg/mL (≈ 326 µM). Also, the MIC turned out to be 80 µg/mL (≈ 261 µM) in the test on Aspergillus niger [13] and 75 µg/mL (≈ 244 µM) in the test on Cryptococcus neoformans [15]. In addition, the MBC amounted to 165 µg/mL (≈ 538 µM) with Bacillus subtilis [2], 155 µg/mL (≈ 505 µM) with Staphylococcus aureus [4], 165 µg/mL (≈ 538 µM) in the test with Escherichia coli [6] and 150 µg/mL (≈ 489 µM) with Salmonella typhimurium [8]. For the same molecule, the MFC was determined as 155 µg/mL (≈ 505 µM) against Candida albicans [10], 165 µg/mL (≈ 538 µM) with Aspergillus flavus [12], 155 µg/mL (≈ 505 µM) in the test with Aspergillus niger [14] and 150 µg/mL (≈ 489 µM) in the test with Cryptococcus neoformans [16]. In addition, the IC50 in the test on HeLa stood at 87.2 µM; in the test with MCF7 it was 88.7 µM.
